From PubChem
Hits are enriched below; roughly 3.1% of the tested compounds scored in any of these assays.
KCNK3 inh: human KCNK3 channel inhibition, primary screen | AID 602410 | 0.84% of 340,000 active | B-score at 10 µM | CHO-KCNK3 thallium flux, FluxOR fluorescence; hits give low values;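 active means B-score under library mean minus 4 SD, starting fluorescence ratio at most library mean plus 5 SD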;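 further: more negative B-score means stronger inhibition of thallium flux through KCNK3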
hERG rescue: compounds protecting human hERG from proarrhythmic drug block | Q12809 | activation (rescue from dofetilide block), less the hit threshold, % at 10 µM | CHO-hERG, FluxOR thallium flux, dofetilide IC70 present | 0.51% of 310,000 active;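 active means activation above the mean of controls blocked by dofetilide plus 5 SD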;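 further: thallium influx through hERG after potassium depolarization seen as dye fluorescence rise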
Target sequence (Q12809 whole entry, looked up): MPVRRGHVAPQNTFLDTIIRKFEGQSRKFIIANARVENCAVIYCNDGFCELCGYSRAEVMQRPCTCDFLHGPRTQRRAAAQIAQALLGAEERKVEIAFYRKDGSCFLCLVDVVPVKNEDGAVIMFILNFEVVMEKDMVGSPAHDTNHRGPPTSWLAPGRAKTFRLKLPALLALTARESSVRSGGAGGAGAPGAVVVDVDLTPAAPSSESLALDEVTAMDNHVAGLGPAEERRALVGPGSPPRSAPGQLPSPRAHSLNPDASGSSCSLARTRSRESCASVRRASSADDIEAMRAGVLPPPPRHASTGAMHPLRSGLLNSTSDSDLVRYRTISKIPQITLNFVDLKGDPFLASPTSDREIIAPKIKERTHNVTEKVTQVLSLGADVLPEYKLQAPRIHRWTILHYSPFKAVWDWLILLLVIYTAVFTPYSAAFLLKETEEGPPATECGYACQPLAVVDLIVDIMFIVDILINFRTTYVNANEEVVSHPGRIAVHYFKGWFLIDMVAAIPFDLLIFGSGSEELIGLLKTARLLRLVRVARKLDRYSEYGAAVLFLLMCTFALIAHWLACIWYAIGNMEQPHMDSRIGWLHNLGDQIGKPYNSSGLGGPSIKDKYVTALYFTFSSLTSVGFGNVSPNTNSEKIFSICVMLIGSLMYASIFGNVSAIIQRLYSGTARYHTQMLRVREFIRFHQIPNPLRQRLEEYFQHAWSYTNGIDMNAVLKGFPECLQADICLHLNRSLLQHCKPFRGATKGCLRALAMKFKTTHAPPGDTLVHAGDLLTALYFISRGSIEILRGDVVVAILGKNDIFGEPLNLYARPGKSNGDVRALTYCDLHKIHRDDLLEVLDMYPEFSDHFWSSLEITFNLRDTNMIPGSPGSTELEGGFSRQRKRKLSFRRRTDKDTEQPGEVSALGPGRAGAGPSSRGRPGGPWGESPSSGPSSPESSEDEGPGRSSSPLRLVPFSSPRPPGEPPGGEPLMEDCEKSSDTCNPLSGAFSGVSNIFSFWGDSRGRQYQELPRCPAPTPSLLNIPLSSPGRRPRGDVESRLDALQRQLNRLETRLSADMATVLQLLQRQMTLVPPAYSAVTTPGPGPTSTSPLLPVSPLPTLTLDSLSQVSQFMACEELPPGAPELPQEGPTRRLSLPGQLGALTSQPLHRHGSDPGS
KCNQ1 block: inhibitors of human KCNQ1 potassium channel. B-score at 10 µM. AID 2642. CHO-K1 KCNQ1, FluxOR thallium flux fluorescence; hits give high values. 1.3% of 310,000 active;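 active means compounds whose thallium flux B-score, printed positive for inhibition, exceeds three library SD while starting fluorescence stays within three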;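 further: channel opened by potassium depolarization with thallium stimulus after 20 min compound exposure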
KCNK9 inh: human KCNK9 channel inhibition | HEK293 KCNK9, FluxOR thallium flux fluorescence; hits give low values | Q9NPC2 | 1.2% of 310,000 active | AID 488922 | B-score at 10 µM;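 active means ratio B-score over 3 SD below the library mean, with starting fluorescence within 5 SD of its mean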;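 further: negative B-score means less thallium flux so channel inhibition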
KCNQ1 pot: potentiators or activators of human KCNQ1 potassium channel; 0.35% of 310,000 active; P51787; CHO-K1 KCNQ1, thallium flux FluxOR fluorescence; hits give high values; B-score at 10 µM;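 active means fluorescence ratio B-score, a plate-corrected score, at least three library SD, with initial intensity B-score within 5 SD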
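System: Stable KCNQ1 CHO-K1 line | Incubation: 90 min dye loading and 20 min compound exposure, both at room temperature | Measure: Ratio B score | Medium: Assay buffer for compound exposure, DMSO matched across wells | Compound dosing: Single-concentration screen | Probe or stimulus: K+/Tl+ depolarizing stimulus | Measured by: Kinetic FluxOR fluorescence, 10 s baseline plus 110 s post-stimulus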
KCNK9 inh conf: human KCNK9 inhibitor confirmation; shares compounds with KCNK9 inh; HEK293 KCNK9 cells, FluxOR thallium flux fluorescence; inhibition, % at 10 µM; 43% of 4,900 active;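 active means thallium signal inhibited by more than 5 SD of the compound-free buffer control wells, on both duplicate plates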;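 further: 0% = assay buffer control wells without compound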
Kir2-1 spec: mouse Kir2.1 off-target activity of KCNK9 modulators. shares compounds with KCNK9 inh. Kir2.1 cells, FluxOR thallium flux fluorescence. inhibition, % at 10 µM. 4% of 4,900 active;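 active means thallium signal drop more than 5 SD beyond the mean of the no-compound control wells, seen in both duplicate plates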;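 further: signal is fluorescence rise after thallium addition divided by baseline fluorescence; plate controls were assay buffer only for no effect and full block by chlorpromazine control for full effect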
KCNK9 uninduced: second counter-screen for KCNK9 modulators: effect in non-induced cells | 40% of 4,900 active | non-induced KCNK9-HEK293, FluxOR thallium flux | AID 492997 | inhibition, % at 10 µM | shares compounds with KCNK9 inh;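 active means thallium signal drop beyond 5 SD of the untreated control mean, on both duplicate plates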;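 further: plate controls were buffer only IC0 wells for no effect and SID17386958 at its maximal inhibitory level for full effect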
Numbers without * were called inactive; i = inactive; nt = no result given.

SMILES	KCNK3 inh	hERG rescue	KCNQ1 block	KCNK9 inh	KCNQ1 pot	KCNK9 inh conf	Kir2-1 spec	KCNK9 uninduced
O=C(CN1CCNC(=O)C1)NCCc1ccc(Cl)cc1Cl	i	-6	i	i	i	nt	nt	nt
O=C(Nc1ccnn1C1CCN(CCCC2CCCC2)CC1)c1ccccc1Cl	i	-12	i	i	i	nt	nt	nt
C=CCn1cnc2scc(-c3ccc(OC)cc3)c2c1=O	i	-10	i	i	i	nt	nt	nt
Cn1cc(SCC(=O)Nc2ccc3c(c2)OCCO3)c2ccccc21	i	-7	i	i	i	nt	nt	nt
C=CCn1c(SCc2cc(C(C)=O)ccc2OCC)nc2ccccc2c1=O	i	-6	i	-13*	i	66%*	i	43%*
Cc1csc2nc(CSc3nc4ccccc4o3)c(Br)n12	i	-3	i	-12*	i	i	i	46%*
O=C(O)CCCn1cc(NC(=O)COc2cc(F)ccc2[N+](=O)[O-])cn1	i	-5	i	i	i	nt	nt	nt
CCOC(=O)c1nn(-c2ccccc2F)c(-c2ccccc2)c1C(=O)c1ccccc1	i	-7	i	-11*	i	56%*	i	i
Cn1c(SCC(=O)Nc2nccs2)nnc1-c1ccc(S(=O)(=O)N2CCCC2)cc1	i	-7	i	i	i	nt	nt	nt
Cc1cc(C)c(S(C)(=O)=O)c(NN)n1	i	-5	i	i	i	nt	nt	nt
CC(=O)CC(c1ccccc1)S(=O)(=O)c1ccc([N+](=O)[O-])cc1 (centres undefined)	i	-8	i	i	i	nt	nt	nt
CN1c2ccccc2C(=O)NC1c1ccc(Cl)cc1 (centres undefined)	i	-14	i	i	i	nt	nt	nt
Cc1cc(C)nc(NC(=NCCc2c[nH]c3ccccc23)NC(=O)Nc2ccc(Cl)c(Cl)c2)n1	i	-9	i	i	i	nt	nt	nt
NC(=O)N1c2ccccc2C=Cc2ccccc21	i	-4	i	i	i	nt	nt	nt
CN1C2=C(C(=O)CC(C)(C)C2)C(c2cccs2)C2=C1CC(C)(C)CC2=O	i	-5	i	i	i	nt	nt	nt
CC(C)(C)c1ccc(C(=O)NNC(=O)CNC(=O)c2cccs2)cc1	i	nt	nt	nt	nt	nt	nt	nt
C=CCn1c(=O)c2c(nc3n2CC(C)CN3CCc2ccccc2)n(C)c1=O (centres undefined)	i	-8	i	i	i	nt	nt	nt
Cc1ccc(C)n1-n1c(C)nc2sc(-c3ccccc3)cc2c1=O	i	-11	i	i	i	i	i	i
COc1ccc(Br)cc1C(=O)Nc1cccc(-c2nnc(-c3ccco3)o2)c1	i	-4	i	-12*	i	60%*	i	i
CCn1ncc(CN2CCCC(C(=O)c3cccc(OC(C)C)c3)C2)c1C (centres undefined)	i	-9	i	i	i	i	i	i
CCOC(=O)c1c(-c2ccccc2)oc2ccc(O)c(CN(C)C)c12	i	-6	i	i	i	nt	nt	nt
CC1CC(C)CN(S(=O)(=O)c2ccc(C(=O)N3CCN(c4ccccc4)CC3)cc2)C1 (centres undefined)	i	-5	i	i	i	i	i	i
CN(C)CC/C=C1\c2ccccc2Sc2cc(F)c(Cl)cc21	i	-18	i	i	i	i	49%*	i
CNC(=S)NNC(=O)c1noc(C)c1C(=O)N1CCN(C(c2ccccc2)c2ccccc2)CC1	i	-5	i	i	i	nt	nt	nt
Cn1nc(C(C)(C)C)cc1C(=O)NN1CCOCC1	i	-9	i	i	i	nt	nt	nt
SMILES	KCNK3 inh	hERG rescue	KCNQ1 block	KCNK9 inh	KCNQ1 pot	KCNK9 inh conf	Kir2-1 spec	KCNK9 uninduced
CCN(c1ccccc1)c1ncnc2c1cnn2-c1ccccc1	i	-23	i	i	i	i	i	i
CSc1ccccc1OCc1cc(C(=O)N2CCc3sccc3C2)no1	i	-7	i	i	i	i	i	i
O=[N+]([O-])c1ccc(Cl)c(S(=O)(=O)N2CCCCCC2)c1	i	-8	i	-11*	i	i	i	24%*
CCCCN(C)C(=O)c1cccc(OC2CCN(CC(C)(C)C)CC2)c1	i	-4	i	-12*	i	i	i	i
COc1cccc(C(=O)OCC(=O)NC(C)CCc2ccccc2)c1O (centres undefined)	i	-7	i	i	i	nt	nt	nt
COc1ccc(C)cc1NC(=O)CN(C)S(=O)(=O)c1ccc2c(c1)CC(C)N2C(C)=O (centres undefined)	i	-12	i	i	i	nt	nt	nt
CC(=O)n1cc([C@H]2C=C(C(=O)NCc3ccccc3)O[C@@H](OCc3ccc(CO)cc3)C2)c2ccccc21	i	-10	i	i	i	i	i	i
Cc1nn(Cc2ccccc2)c(Cl)c1C(=O)OCc1nnc(-c2ccc(Cl)cc2)o1	i	-13	i	i	i	i	i	i
CC(=O)Nc1ccc(/C=C2\Sc3ccccc3C2=O)cc1	i	-7	i	i	i	nt	nt	nt
NC1CCN(c2c(F)cc3c(=O)c(C(=O)O)cn(C4CC4)c3c2Cl)C1 (centres undefined)	i	-10	i	i	i	nt	nt	nt
Cc1cc(C)cc(C(=O)N(CCc2ccccc2)C2CC3CCC(C2)N3C)c1 (centres undefined)	i	-4	i	i	i	i	i	i
CCCCNC(=O)c1cccc2c(=O)c(C)c(-c3ccccc3)oc12	i	0	i	i	i	nt	nt	nt
CC1Cc2ccccc2N1S(=O)(=O)c1cccc(C(=O)NCCCn2ccnc2)c1 (centres undefined)	i	-10	i	i	i	nt	nt	nt
CC1(CCC(=O)N2CCCC(Nc3ccc(F)cc3)C2)CC1 (centres undefined)	i	-11	i	i	i	i	i	i
O=C(COC(=O)c1ccc(Cl)cc1)NC(=O)NC1CCCC1	i	nt	nt	nt	nt	nt	nt	nt
O=C1c2ccccc2C(Nc2ccccc2)N1c1cccnc1 (centres undefined)	i	-7	i	i	i	nt	nt	nt
CCOc1ccccc1-n1c(SCC(=O)Nc2nccs2)nnc1-c1ccoc1C	i	-11	i	-8.7*	i	47%*	i	26%*
CC(C)N(C(=O)c1nn(C)c2c1CSc1ccccc1-2)C1CCCCC1	i	-2	8*	-10*	i	34%*	i	i
